Calls of active or inactive are those of the source. The rule behind the calls is not given here.
Assays:
Mus musculus [1] = experiment: Antihyperglycemic activity in db/db mouse assessed as improvement on glucose tolerance by measuring blood glucose AUC level at 30 mg/kg, po qd for 15 days by oral glucose tolerance test; format: functional
Procedure, shortened: (§1)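 db/db mice dosed orally once daily for 15 consecutive days at 3, 10 or 30 mg/kg, with vehicle controls and pioglitazone at 10 mg/kg. Oral glucose tolerance tests on day 10 and day 15. Overall improvement in glucose tolerance calculated against vehicle control. Mean % change in 5 animals per group.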

Rattus norvegicus [2] = experiment: Antihyperglycemic activity in albino Wistar rat assessed as reduction in blodd glucose level at 100 mg/kg, po dosed 30 mins before sucrose load and measured 30 to 120 mins post sucrose injection by glucometry; format: functional, organism-based
Procedure, shortened: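 Normal albino rats given an oral sucrose load, with a single oral dose of 100 mg/kg b.wt. Blood glucose profile followed after the load, and glucose AUC taken over 0–2 h. Percent inhibition of the postprandial rise in blood glucose calculated against control. Mean % change in 5 animals per group.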

Mus musculus [3] = experiment: Antihyperglycemic activity in db/db mouse assessed as reduction in triglyceride level at 10 mg/kg, po qd for 15 days; format: functional; design: scale not given: the % may be the effect or the level left
Procedure, shortened: (§2)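 db/db mice given 3, 10 or 30 mg/kg orally once a day for 15 consecutive days, alongside vehicle controls. Serum triglyceride, total cholesterol, HDL-C and insulin measured, along with fasting blood glucose. Expressed as mean % change in 5 animals per group versus control.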

HepG2 [4] = experiment: Inhibition of glucagon-mediated glucose release in human HepG2 cells at 10 uM incubated for 24 hrs by Amplex red glucose/glucose oxidase assay; format: functional, cell-based
Mus musculus [5] = experiment: Antihyperglycemic activity in db/db mouse assessed as reduction in cholesterol level at 30 mg/kg, po qd for 15 days; format: functional; design: scale not given: the % may be the effect or the level left; procedure, shortened: as §2
Mus musculus [6] = experiment: Antihyperglycemic activity in db/db mouse assessed as improvement on glucose tolerance by measuring blood glucose AUC level at 3 mg/kg, po qd for 15 days by oral glucose tolerance test; format: functional; procedure, shortened: as §1
Mus musculus [7] = experiment: Toxicity in db/db mouse assessed as effect on body weight level at 3 to 30 mg/kg, po qd for 15 days by oral glucose tolerance test; format: organism-based; conditions: in vivo, 360 h
L6 [8] = experiment: Stimulation of [3H]2-deoxyglucose uptake in rat L6 cells incubated for 16 hrs by scintillation counting method; format: functional, cell-based
Procedure, shortened: (§3)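 L6 myotubes incubated with the compound […]; insulin at 100 nM for 20 min served as the positive control. Uptake of ³H-2-deoxyglucose measured and expressed as fold stimulation relative to the control condition.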

Mus musculus [9] = experiment: Antihyperglycemic activity in db/db mouse assessed as reduction in fasting blood glucose level at 30 mg/kg, po qd for 15 days; format: functional; design: scale not given: the % may be the effect or the level left; procedure, shortened: as §2
Rattus norvegicus [10] = experiment: Antihyperglycemic activity in Sprague-Dawley rat model of STZ-induced diabetes assessed as improvement on glucose tolerance at 100 mg/kg, po dosed 30 mins before sucrose load and measured after 5 hrs post sucrose load by glucometry; format: functional
Procedure, shortened: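 Sucrose-challenged streptozotocin-induced diabetic rats, single oral dose of 100 mg/kg b.wt. Blood glucose profile followed after sucrose load, and glucose AUC taken over 0–24 h. Percent improvement in glucose tolerance calculated at 5 h post sucrose load. Values are mean % change in 5 animals per group, compared with control.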

Mus musculus [11] = experiment: Antihyperglycemic activity in db/db mouse assessed as improvement on glucose tolerance by measuring blood glucose AUC level at 3 mg/kg, po qd for 10 days by oral glucose tolerance test; format: functional; procedure, shortened: as §1
Mus musculus [12] = experiment: Antihyperglycemic activity in db/db mouse assessed as increase in HDL-C level at 10 mg/kg, po qd for 15 days; format: functional; procedure, shortened: as §2
Mus musculus [13] = experiment: Antihyperglycemic activity in db/db mouse assessed as improvement on glucose tolerance by measuring blood glucose AUC level at 30 mg/kg, po qd for 10 days by oral glucose tolerance test; format: functional; procedure, shortened: as §1
Mus musculus [14] = experiment: Antihyperglycemic activity in db/db mouse assessed as increase in HDL-C level at 30 mg/kg, po qd for 15 days; format: functional; procedure, shortened: as §2
Mus musculus [15] = experiment: Antihyperglycemic activity in db/db mouse assessed as reduction in blood glucose level at 3 to 30 mg/kg, po qd for 15 days by oral glucose tolerance test; format: functional, organism-based
Procedure, shortened: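 Type 2 diabetic db/db mice dosed orally once a day for 15 days at 3, 10 or 30 mg/kg, with pioglitazone at 10 mg/kg as standard. Blood glucose measured daily and profile compared with vehicle-treated animals. Mean % change in 5 animals per group.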

Mus musculus [16] = experiment: Antihyperglycemic activity in db/db mouse assessed as reduction in insulin level at 3 mg/kg, po qd for 15 days; format: functional; design: scale not given: the % may be the effect or the level left; procedure, shortened: as §2
Mus musculus [17] = experiment: Antihyperglycemic activity in db/db mouse assessed as reduction in insulin level at 30 mg/kg, po qd for 15 days; format: functional; design: scale not given: the % may be the effect or the level left; procedure, shortened: as §2
Mus musculus [18] = experiment: Antihyperglycemic activity in db/db mouse assessed as improvement on glucose tolerance by measuring blood glucose AUC level at 10 mg/kg, po qd for 15 days by oral glucose tolerance test; format: functional; procedure, shortened: as §1
Mus musculus [19] = experiment: Antihyperglycemic activity in db/db mouse assessed as reduction in fasting blood glucose level at 3 mg/kg, po qd for 15 days; format: functional; design: scale not given: the % may be the effect or the level left; procedure, shortened: as §2
Mus musculus [20] = experiment: Antihyperglycemic activity in db/db mouse assessed as reduction in cholesterol level at 10 mg/kg, po qd for 15 days; format: functional; design: scale not given: the % may be the effect or the level left; procedure, shortened: as §2
L6 [21] = experiment: Stimulation of [3H]2-deoxyglucose uptake in rat L6 cells at 10 uM incubated for 16 hrs by scintillation counting method; format: functional, cell-based; procedure, shortened: as §3
HepG2 [22] = experiment: Stimulation of [3H]2-deoxyglucose uptake in human HepG2 cells at 10 uM incubated for 16 hrs by scintillation counting method; format: functional, cell-based

## COC(=O)c1c(SC)cc(-c2ccc(C)cc2)c2c1-c1cn(-c3ccccc3)nc1CC2
Mus musculus [1]
  Activity: 31.6%
Rattus norvegicus [2]
  Activity: Active
Mus musculus [3]
  Activity: 13.2%
HepG2 [4]
  inhibition: Active
Mus musculus [5]
  Activity: 22.7%
Mus musculus [6]
  Activity: 13.2%
Mus musculus [7]
  Activity: Non-Toxic
L6 [8]
  Activity: Dose-dependent effect
Mus musculus [9]
  Activity: 31.9%
Rattus norvegicus [10]
  Activity: 23.1%
Mus musculus [11]
  Activity: 7.84%
Mus musculus [12]
  Activity: 10.9%
Mus musculus [13]
  Activity: 25.7%
Mus musculus [14]
  Activity: 20.5%
Mus musculus [15]
  Activity: Dose-dependent effect
Mus musculus [16]
  Activity: 6.57%
Mus musculus [17]
  Activity: 30.5%
Mus musculus [18]
  Activity: 20.1%
Mus musculus [19]
  Activity: 10.1%
Mus musculus [20]
  Activity: 15.3%
L6 [21]
  Activity: Active
HepG2 [22]
  Activity: Active
